According to ChEMBL document CHEMBL3045036, “Chemical composition, plant genetic differences, and antifungal activity of the essential oil of Helichrysum italicum G. Don ssp. microphyllum (Willd) Nym” (2003):
Values after ≈ are worked out from the molar mass of the structure shown.

Legend:
Type in all cases: functional
[1] = test system: Rhizoctonia solani; assay: Fungicidal activity against Rhizoctonia solani
How it was run: (§1)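 Broth microdilution MIC. Essential oil stock of 1 mg/mL was made in sterile broth with 50% ethanol, then serially diluted in 100 µL potato dextrose broth per well. Each well received 1 µL fungal suspension (~1 × 10^5 cells). Incubation matched the paper-disc test: several days at 24 °C. Growth and medium sterility were checked for each strain.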

[2] = test system: Fusarium graminearum; assay: Fungicidal activity against Fusarium graminearum; how it was run: as §1
[3] = test system: Fusarium oxysporum f. sp. lycopersici; assay: Fungicidal activity against Fusarium oxysporum f. sp. Lycopersici; how it was run: as §1
[4] = test system: Zymoseptoria tritici; assay: Fungicidal activity against Zymoseptoria tritici; how it was run: as §1
[5] = test system: Botrytis cinerea; assay: Fungicidal activity against Botryotinia fuckeliana; how it was run: as §1
[6] = test system: Athelia rolfsii; assay: Fungicidal activity against Athelia rolfsii; conditions: Agroathelia rolfsii; how it was run: as §1
[7] = test system: Helminthosporium; assay: Fungicidal activity against Helminthosporium oryzae; how it was run: as §1
[8] = test system: Cercospora beticola; assay: Fungicidal activity against Cercospora beticola; how it was run: as §1
[9] = test system: Pyricularia oryzae; assay: Fungicidal activity against Magnaporthe oryzae; how it was run: as §1
[10] = test system: Phytophthora capsici; assay: Fungicidal activity against Phytophthora capsici; how it was run: as §1
[11] = test system: Globisporangium ultimum; assay: Fungicidal activity against Pythium ultimum; how it was run: as §1

## CCCCNC(=O)n1c(NC(=O)OC)nc2ccccc21 [BENOMYL]
[1]
  MIC: 6.2 µg/mL (≈ 21.4 µM)
[2]
  MIC: 0.6 µg/mL (≈ 2.07 µM)
[3]
  MIC: 1.5 µg/mL (≈ 5.17 µM)
[4]
  MIC: 0.6 µg/mL (≈ 2.07 µM)

## CCOC(=O)C1(C)OC(=O)N(c2cc(Cl)cc(Cl)c2)C1=O (stereo unspecified) [CHLOZOLINATE]
[5]
  MIC: 3.1 µg/mL (≈ 9.33 µM)

## FC(F)C(F)(F)OCC(Cn1cncn1)c1ccc(Cl)cc1Cl (stereo unspecified) [TETRACONAZOLE]
[6]
  MIC: 25 µg/mL (≈ 67.2 µM)
[7]
  MIC: 0.1 µg/mL (≈ 0.269 µM)
[8]
  MIC: 1.5 µg/mL (≈ 4.03 µM)

## CO/N=C(\C(=O)OC)c1ccccc1COc1ccccc1C [KRESOXYM-METHYL]
[9]
  MIC: 1.5 µg/mL (≈ 4.79 µM)

## COCC(=O)N(c1c(C)cccc1C)C(C)C(=O)OC (stereo unspecified) [METALAXYL]
[10]
  MIC: 1.5 µg/mL (≈ 5.37 µM)
[11]
  MIC: 0.6 µg/mL (≈ 2.15 µM)
